High-throughput results (PubChem)
Shown are actives, neighbours in structure and some others; about 3.5% of the full set was active somewhere.
MrgX1 agonist: agonists of human MrgX1 receptor, primary screen, HEK293 cells, Fluo-4 calcium flux. Fluo-4 calcium fluorescence, agonist mode; stronger effect = higher value. AID 588627, 2011. B-score at 10 µM. Mas-related G-protein coupled receptor member X1 (Homo sapiens), Q96LB2. actives 0.44% (n = 310,000);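 active = calcium response B-score plate-corrected fluorescence ratio at least 3 library SD, with starting fluorescence B-score inside 5 SD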
Target sequence (Q96LB2 whole entry, looked up): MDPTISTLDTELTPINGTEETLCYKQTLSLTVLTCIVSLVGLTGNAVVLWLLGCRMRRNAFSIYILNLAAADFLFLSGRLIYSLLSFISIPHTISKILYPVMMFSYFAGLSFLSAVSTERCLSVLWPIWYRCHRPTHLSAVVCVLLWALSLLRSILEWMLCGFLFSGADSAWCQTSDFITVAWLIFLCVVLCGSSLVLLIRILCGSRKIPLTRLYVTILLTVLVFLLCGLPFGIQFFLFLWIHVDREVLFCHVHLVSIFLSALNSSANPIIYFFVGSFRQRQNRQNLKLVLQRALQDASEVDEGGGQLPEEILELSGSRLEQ
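Assay system: stable human MrgX1 HEK293 cell line. Quantity: 15,000 cells per well. Schedule: cells plated overnight, dye loaded 0.5 h 37 °C, 0.5 h room temperature. Detection: Fluo-4 NW calcium-flux fluorescence, kinetic read. Read-out basis: peak-minus-minimum fluorescence over baseline, converted to B scores. Control set: positive and negative control wells on each plate.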
MrgX1 antag: antagonists of human MrgX1 receptor, primary screen, HEK293 cells, Fluo-4 calcium flux | Mas-related G-protein coupled receptor member X1 (Homo sapiens), Q96LB2 | BAM8-22 antagonism; stronger effect = lower value | B-score at 10 µM | actives 1.3% (n = 310,000);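 active = calcium-response B-score plate-corrected more than 3 library SD below zero, starting fluorescence within 5 deviations, no agonist response on first addition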;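 note: peak minus trough fluorescence over baseline after final BAM8-22 challenge near maximal dose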
RGS4 pot: RGS4 potentiators or activators, primary screen, cell-based, HEK293 M3R inducible RGS4, calcium flux; AID 463111, 2010; carbachol calcium flux Fluo4; stronger effect = lower value; actives 0.92% (n = 310,000); B-score at 10 µM;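 active = B-score of the integrated calcium signal more than 4 SD below the library mean, with starting fluorescence not abnormally high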;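 note: negative B-score means reduced calcium response which marks RGS4 activation or potentiation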
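test system = M3R-expressing HEK293 line, RGS4 induced by doxycycline | probe or stimulus = carbachol at ECmax as muscarinic agonist stimulus | timing = dye loading 30 min 37 °C, buffer rest 30 min RT | signal = calcium dye Fluo4 fluorescence | evaluation = B score from integrated fluorescence ratio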
MrgX1 allo act: positive allosteric modulators of MrgX1, primary screen, HEK293 cells, Fluo-4 calcium flux | Mas-related G-protein coupled receptor member X1 (Homo sapiens), Q96LB2 | FDSS; stronger effect = higher value | B-score at 10 µM | actives 0.63% (n = 310,000) | AID 588675, 2011;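 active = plate-corrected calcium response at least 3 library SD above typical, normal starting fluorescence, not activating the receptor alone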;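 note: compound read alongside a low EC10 to EC30 dose of BAM8-22 agonist; peak minus trough fluorescence over baseline measured at the second addition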
RGS4 inh: RGS4 inhibitors, primary screen, cell-based, HEK293 M3R inducible RGS4, calcium flux | Regulator of G-protein signaling 4 (Homo sapiens), P49798 | Fluo-4 calcium flux; stronger effect = higher value; triggered by carbachol at its EC20 | AID 463165, 2010 | actives 0.45% (n = 310,000) | B-score at 10 µM;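 active = B-score, a plate-corrected calcium signal, over three deviations above library mean, with baseline fluorescence within five deviations of library mean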;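 note: RGS4 expression induced by doxycycline in cells with stable M3 receptor; B-score is computed from the integrated fluorescence ratio over baseline after carbachol; higher B-score means a larger calcium signal and so more RGS4 inhibition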
Target sequence (P49798 whole entry, looked up): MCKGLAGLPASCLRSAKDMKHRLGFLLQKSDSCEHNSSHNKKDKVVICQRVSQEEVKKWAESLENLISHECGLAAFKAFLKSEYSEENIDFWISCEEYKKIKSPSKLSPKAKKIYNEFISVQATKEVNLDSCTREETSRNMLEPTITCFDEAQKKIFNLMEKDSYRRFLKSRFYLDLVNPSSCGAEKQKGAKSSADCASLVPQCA
MrgX1 ant reconf: MrgX1 receptor antagonists, duplicate retest, confirmation, HEK293 cells, Fluo-4 calcium flux; shares compounds with MrgX1 antag; BAM8-22 calcium flux; stronger effect = lower value; remaining BAM8-22 calcium response % of control (stronger effect = lower value), % at 10 µM; actives 19% (n = 2,300);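 active = remaining agonist calcium response no higher than 100% minus 3 SD of agonist-only control wells, with starting fluorescence near control levels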;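 note: agonist BAM8-22 given at a near maximal EC90 to ECmax level; peak minus minimum fluorescence divided by baseline after agonist addition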
HEK293 Ca flux: nonspecific calcium signal in parental HEK293, confirmation, counter-screen for MrgX1 antagonist project, parental HEK293 cells, Fluo-4 calcium flux | shares compounds with MrgX1 antag | Fluo-4 calcium fluorescence, FDSS | fluorescence ratio F(max-min)/F0 at 10 µM | actives 2% (n = 4,000);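 active = duplicate-averaged calcium fluorescence ratio at least three times the standard deviation of buffer wells, a nonspecific response in parental cells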
HEK293 Ca counter: calcium response in parental HEK293 cells, primary screen, counter-screen for MrgX1 allosteric activator project, cell-based, Fluo-4 calcium flux, duplicate; shares compounds with MrgX1 antag; Fluo-4 fluorescence ratio; stronger effect = higher value; fluorescence ratio F(max-min)/F0 at 10 µM; actives 0.4% (n = 4,000); AID 624114, 2012;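 active = calcium fluorescence ratio, averaged over duplicates, at least 3 SD of the buffer-well ratio, meaning a nonspecific response in receptor-free cells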;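 note: untransfected parental HEK293 lacking MrgX1 used as counterscreen for MrgX1 allosteric activators; fluorescence change taken during the second addition on a kinetic imager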
HEK293 Ca cntr2: calcium response in parental HEK293 cells, primary screen, counter-screen for MrgX1 agonist project, cell-based, Fluo-4 calcium flux, duplicate, agonist mode. shares compounds with MrgX1 antag. Fluo-4 calcium fluorescence (FDSS); stronger effect = higher value. fluorescence ratio F(max-min)/F0 at 10 µM. actives 8.7% (n = 4,000). AID 624115, 2012;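 active = calcium fluorescence ratio at least three times the spread of buffer wells, meaning a non-specific response in parental cells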
An asterisk follows results filed as active; i = inactive; · = no result given.

SMILES | MrgX1 agonist | MrgX1 antag | RGS4 pot | MrgX1 allo act | RGS4 inh | MrgX1 ant reconf | HEK293 Ca flux | HEK293 Ca counter | HEK293 Ca cntr2
CCCN1C2CCCC1CC(NC(=O)NC1CCCCC1)C2 (stereo unspecified) | i | i | i | i | i | · | · | · | ·
CCOC(=O)CSc1ncnc2c1c(-c1ccccc1)cn2-c1ccc(OC)cc1 | i | -5.8* | i | i | i | 71%* | i | i | i
O=C(NCc1cn2ccsc2n1)c1cccc(C(F)(F)F)c1 | i | i | i | i | i | · | · | · | ·
O=c1cc(NS(=O)(=O)c2ccccc2)nc(SCc2c(Cl)cccc2Cl)[nH]1 | i | -5.1* | i | i | i | i | i | i | i
O=C(NC1CCCCC1)NC1C2CC3CC(C2)CC1C3 (stereo unspecified) | i | i | i | i | i | · | · | · | ·
COc1ccc(S(=O)(=O)Nc2nc3ccccc3nc2Nc2ccc3c(c2)OCO3)cc1 | i | -5.1* | i | i | i | i | i | i | i
O=C1N[C@@H](Cc2ccccc2)C(=O)N2[C@@H]1C[C@]1(Br)c3ccccc3N(S(=O)(=O)c3ccccc3)[C@H]21 | i | i | i | i | i | · | · | · | ·
CN1CCN(S(=O)(=O)c2cccc(C(=O)Nc3sc4c(c3-c3nc5ccccc5[nH]3)CCCC4)c2)CC1 | i | -5.5* | i | i | i | 55%* | i | i | i
C[C@H]1CN=C(Nc2ccccc2)N1CCCC1CCCCC1 | i | -6.1* | i | i | i | i | i | i | i
CCc1c(C)sc(NC(=O)c2ccoc2C)c1C(N)=O | i | -5.9* | i | i | i | i | i | i | i
CCCn1c(CCc2ccccc2)n[nH]c1=S | i | -7.5* | i | i | i | i | i | i | i
CCOC(=O)C1(Cc2ccccc2)CCN(Cc2cnn(-c3ccccc3)c2)CC1 | i | -6* | i | i | i | 73%* | i | i | i
CCOc1ccc(OCC)c(NC(=O)Nc2ccc3c(c2)N(C)C(=O)CS3)c1 | i | -6.3* | i | i | i | 80%* | i | i | i
CCc1ccccc1NC(=O)CC1SCCNC1=O (stereo unspecified) | i | i | i | i | i | · | · | · | ·
CCOC(=O)C1=C(C)NC(=S)NC1c1ccc(-c2ccc(Cl)cc2)o1 (stereo unspecified) | i | -4.8* | i | i | i | i | i | i | i
CC1(c2ccc(OC(F)F)cc2)NC(=O)N(CC(=O)Nc2ccc3c(c2)OCO3)C1=O (stereo unspecified) | i | -6.3* | i | i | i | i | i | i | i
COc1ccc(-n2cc3ccc([N+](=O)[O-])cc3n2)cc1 | i | i | i | i | i | · | · | · | ·
COc1c(Cl)cnn(-c2ccccc2)c1=O | i | i | i | i | i | · | · | · | ·
c1ccc(CSc2nnc(Cc3ccccn3)o2)cc1 | i | -7.8* | i | i | i | i | i | i | i
COCCCNC(=O)C1CC(=O)N(C2CCCC2)C1 (stereo unspecified) | i | -4.8* | i | i | i | i | i | i | i
